# Source: ChEMBL document CHEMBL3244078, “Synthesis and antihypertensive activity of novel 3-hydrazino-5-phenyl-1,2,4-triazines” (J Med Chem, 1979)
# Calls of active or inactive are those of the source. The calls are words filed in the database; no cut-off is given here.
# Tests used:
# [1] = system: Rattus norvegicus; assay: Antihypertensive activity in spontaneously hypertensive rat assessed as mean heart rate at 10 mg/kg, po after 24 hrs by tail cuff method relative to vehicle-treated control; assay type: functional
# Summary of the method: (§1)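 Heart rate by biotachometer in the SHR dose-response protocol: five rats per dose, oral doses of 100, 30, 10 and 3 mg/kg in 0.25% methylcellulose, second dose right after the 24-h reading. Mean heart rate recorded predose and at 4, 24, 28 and 48 h.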
# [2] = system: Rattus norvegicus; assay: Antihypertensive activity in spontaneously hypertensive rat assessed as drop in mean systolic blood pressure at 10 mg/kg, po followed by second dosing at 24 hrs measured after 28 hrs by tail cuff method relative to vehicle-treated control; assay type: functional, Artery
# Summary of the method: (§2)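 Dose-response run of the primary SHR protocol: rats aged 12–16 weeks, systolic BP of 170 mmHg or greater, five per dose. Oral doses of 100, 30, 10 and 3 mg/kg in 0.25% methylcellulose, redosed immediately after the 24-h reading. Tail-cuff systolic BP read predose and at 4, 24, 28 and 48 h. Mean drop from predose; Student's t test, p < 0.05.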
# [3] = system: Rattus norvegicus; assay: Antihypertensive activity in spontaneously hypertensive rat assessed as mean heart rate at 10 mg/kg, po after 4 hrs by tail cuff method relative to vehicle-treated control; assay type: functional; summary of the method: as §1
# [4] = system: Rattus norvegicus; assay: Antihypertensive activity in spontaneously hypertensive rat assessed as drop in mean systolic blood pressure at 30 mg/kg, po after 24 hrs by tail cuff method relative to vehicle-treated control; assay type: functional, Artery; summary of the method: as §2
# [5] = system: Rattus norvegicus; assay: Antihypertensive activity in spontaneously hypertensive rat assessed as mean heart rate at 3 mg/kg, po followed by second dosing at 24 hrs measured after 48 hrs by tail cuff method relative to vehicle-treated control; assay type: functional; summary of the method: as §1
# [6] = system: Rattus norvegicus; assay: Antihypertensive activity in spontaneously hypertensive rat assessed as drop in mean systolic blood pressure at 10 mg/kg, po followed by second dosing at 24 hrs measured after 48 hrs by tail cuff method relative to vehicle-treated control; assay type: functional, Artery; summary of the method: as §2
# [7] = system: Rattus norvegicus; assay: Antihypertensive activity in spontaneously hypertensive rat assessed as drop in mean systolic blood pressure at 10 mg/kg, po after 4 hrs by tail cuff method relative to vehicle-treated control; assay type: functional, Artery; summary of the method: as §2
# [8] = system: Rattus norvegicus; assay: Antihypertensive activity in spontaneously hypertensive rat assessed as mean heart rate at 3 mg/kg, po followed by second dosing at 24 hrs measured after 28 hrs by tail cuff method relative to vehicle-treated control; assay type: functional; summary of the method: as §1
# [9] = system: Rattus norvegicus; assay: Antihypertensive activity in spontaneously hypertensive rat assessed as mean heart rate at 10 mg/kg, po followed by second dosing at 24 hrs measured after 48 hrs by tail cuff method relative to vehicle-treated control; assay type: functional; summary of the method: as §1
# [10] = system: Rattus norvegicus; assay: Antihypertensive activity in spontaneously hypertensive rat assessed as drop in mean systolic blood pressure at 10 mg/kg, po after 24 hrs by tail cuff method relative to vehicle-treated control; assay type: functional, Artery; summary of the method: as §2
# [11] = system: Rattus norvegicus; assay: Antihypertensive activity in spontaneously hypertensive rat assessed as mean heart rate at 30 mg/kg, po after 24 hrs by tail cuff method relative to vehicle-treated control; assay type: functional; summary of the method: as §1
# [12] = Toxicity in ip dosed CF-1 mouse after 48 hrs; conditions: in vivo
# [13] = system: Rattus norvegicus; assay: Antihypertensive activity in spontaneously hypertensive rat assessed as mean heart rate at 30 mg/kg, po followed by second dosing at 24 hrs measured after 48 hrs by tail cuff method relative to vehicle-treated control; assay type: functional; summary of the method: as §1
# [14] = system: Rattus norvegicus; assay: Antihypertensive activity in spontaneously hypertensive rat assessed as mean heart rate at 30 mg/kg, po after 4 hrs by tail cuff method relative to vehicle-treated control; assay type: functional; summary of the method: as §1
# [15] = system: Rattus norvegicus; assay: Antihypertensive activity in spontaneously hypertensive rat assessed as mean heart rate at 3 mg/kg, po after 4 hrs by tail cuff method relative to vehicle-treated control; assay type: functional; summary of the method: as §1
# [16] = system: Rattus norvegicus; assay: Antihypertensive activity in spontaneously hypertensive rat assessed as drop in mean systolic blood pressure at 30 mg/kg, po followed by second dosing at 24 hrs measured after 48 hrs by tail cuff method relative to vehicle-treated control; assay type: functional, Artery; summary of the method: as §2
# [17] = system: Rattus norvegicus; assay: Antihypertensive activity in spontaneously hypertensive rat assessed as drop in mean systolic blood pressure at 30 mg/kg, po followed by second dosing at 24 hrs measured after 28 hrs by tail cuff method relative to vehicle-treated control; assay type: functional, Artery; summary of the method: as §2
# [18] = system: Rattus norvegicus; assay: Antihypertensive activity in spontaneously hypertensive rat assessed as mean heart rate at 30 mg/kg, po followed by second dosing at 24 hrs measured after 28 hrs by tail cuff method relative to vehicle-treated control; assay type: functional; summary of the method: as §1
# [19] = system: Rattus norvegicus; assay: Antihypertensive activity in spontaneously hypertensive rat assessed as drop in mean systolic blood pressure at 30 mg/kg, po after 4 hrs by tail cuff method relative to vehicle-treated control; assay type: functional, Artery; summary of the method: as §2
# [20] = system: Rattus norvegicus; assay: Antihypertensive activity in spontaneously hypertensive rat assessed as mean heart rate at 3 mg/kg, po after 24 hrs by tail cuff method relative to vehicle-treated control; assay type: functional; summary of the method: as §1
# [21] = system: Rattus norvegicus; assay: Antihypertensive activity in spontaneously hypertensive rat assessed as mean heart rate at 10 mg/kg, po followed by second dosing at 24 hrs measured after 28 hrs by tail cuff method relative to vehicle-treated control; assay type: functional; summary of the method: as §1
# [22] = system: Rattus norvegicus; assay: Antihypertensive activity in spontaneously hypertensive rat assessed as drop in mean systolic blood pressure at 50 mg/kg, po after 24 hrs by tail cuff method relative to vehicle-treated control; assay type: functional, Artery
# Summary of the method: (§3)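 Spontaneously hypertensive rats aged 12–16 weeks with systolic BP of 170 mmHg or greater, in groups of five. Dosed po as a solution or suspension in 0.25% methylcellulose at 5 mL/kg, with a second dose right after the 24-h reading. Tail-cuff systolic BP (capacitance transducer) was read predose as control, then at 4, 24, 28 and 48 h. Mean drop from predose; Student's t test, p < 0.05.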
# [23] = system: Rattus norvegicus; assay: Antihypertensive activity in spontaneously hypertensive rat assessed as drop in mean systolic blood pressure at 50 mg/kg, po after 4 hrs by tail cuff method relative to vehicle-treated control; assay type: functional, Artery; summary of the method: as §3
# [24] = system: Rattus norvegicus; assay: Antihypertensive activity in spontaneously hypertensive rat assessed as drop in mean systolic blood pressure at 50 mg/kg, po followed by second dosing at 24 hrs measured after 48 hrs by tail cuff method relative to vehicle-treated control; assay type: functional, Artery; summary of the method: as §3
# [25] = system: Rattus norvegicus; assay: Antihypertensive activity in spontaneously hypertensive rat assessed as drop in mean systolic blood pressure at 50 mg/kg, po followed by second dosing at 24 hrs measured after 28 hrs by tail cuff method relative to vehicle-treated control; assay type: functional, Artery; summary of the method: as §3
# [26] = system: Rattus norvegicus; assay: Antihypertensive activity in spontaneously hypertensive rat assessed as mean heart rate at 100 mg/kg, po followed by second dosing at 24 hrs measured after 28 hrs by tail cuff method relative to vehicle-treated control; assay type: functional; summary of the method: as §1
# [27] = system: Rattus norvegicus; assay: Antihypertensive activity in spontaneously hypertensive rat assessed as drop in mean systolic blood pressure at 100 mg/kg, po followed by second dosing at 24 hrs measured after 48 hrs by tail cuff method relative to vehicle-treated control; assay type: functional, Artery
# [28] = system: Rattus norvegicus; assay: Antihypertensive activity in spontaneously hypertensive rat assessed as drop in mean systolic blood pressure at 100 mg/kg, po followed by second dosing at 24 hrs measured after 28 hrs by tail cuff method relative to vehicle-treated control; assay type: functional, Artery
# [29] = system: Rattus norvegicus; assay: Antihypertensive activity in spontaneously hypertensive rat assessed as drop in mean systolic blood pressure at 100 mg/kg, po after 24 hrs by tail cuff method relative to vehicle-treated control; assay type: functional, Artery
# [30] = system: Rattus norvegicus; assay: Antihypertensive activity in spontaneously hypertensive rat assessed as mean heart rate at 100 mg/kg, po after 24 hrs by tail cuff method relative to vehicle-treated control; assay type: functional; summary of the method: as §1
# [31] = system: Rattus norvegicus; assay: Antihypertensive activity in spontaneously hypertensive rat assessed as mean heart rate at 100 mg/kg, po followed by second dosing at 24 hrs measured after 48 hrs by tail cuff method relative to vehicle-treated control; assay type: functional; summary of the method: as §1
# [32] = system: Rattus norvegicus; assay: Antihypertensive activity in spontaneously hypertensive rat assessed as drop in mean systolic blood pressure at 100 mg/kg, po after 4 hrs by tail cuff method relative to vehicle-treated control; assay type: functional, Artery
# [33] = system: Rattus norvegicus; assay: Antihypertensive activity in spontaneously hypertensive rat assessed as mean heart rate at 100 mg/kg, po after 4 hrs by tail cuff method relative to vehicle-treated control; assay type: functional; summary of the method: as §1
Compound,Activity [1] [bpm],Activity [3] [bpm],Activity [4] [mmHg],Activity [5] [bpm],Activity [8] [bpm],Activity [9] [bpm],Activity [11] [bpm],LD50 at 48 h [12] [mg/kg],Activity [13] [bpm],Activity [14] [bpm],Activity [15] [bpm],Activity [16] [mmHg],Activity [17] [mmHg],Activity [18] [bpm],Activity [19] [mmHg],Activity [20] [bpm],Activity [21] [bpm],Activity [26] [bpm],Activity [27] [mmHg],Activity [28] [mmHg],also measured
NNc1nncc2ccccc12 [HYDRALAZINE],468,504,60,432,444,448,480,100,448,492,448,14,47,496,88,392,428,,,,Activity [2]: 10 mmHg; Activity [6]: 10 mmHg; Activity [7]: 60 mmHg; Activity [10]: 38 mmHg
NNc1nncc(-c2ccccc2)n1,,,,,,,,56,,,,,,,,,,,,,Activity [22]: 43 mmHg; Activity [23]: 30 mmHg; Activity [24]: 60 mmHg; Activity [25]: 58 mmHg
CC(=O)NNc1nncc(-c2cccc(Cl)c2)n1,460,458,14,442,436,448,438,> 300,462,400,422,19,19,460,16,430,448,482,55,50,Activity ([2]; Artery): inactive; Activity ([6]; Artery): inactive; Activity ([7]; Artery): inactive; Activity [29]: 23 mmHg; Activity ([10]; Artery): inactive; Activity [30]: 482 bpm; Activity [31]: 490 bpm; Activity [32]: 20 mmHg; Activity [33]: 478 bpm
O=C(NNc1nncc(-c2ccc(Cl)c(Cl)c2)n1)C(F)(F)F,438,412,18,424,428,400,438,> 300,426,444,430,16,18,435,18,424,448,438,25,35,Activity [2]: 17 mmHg; Activity [6]: 15 mmHg; Activity [7]: 16 mmHg; Activity [29]: 29 mmHg; Activity [10]: 12 mmHg; Activity [30]: 462 bpm; Activity [31]: 438 bpm; Activity [32]: 30 mmHg; Activity [33]: 472 bpm
Br.NCC(=O)NNc1nncc(-c2ccccc2)n1.O,,,,,,,,75,,,,,,,,,,,,,Activity [22]: 35 mmHg; Activity [23]: 41 mmHg; Activity [24]: 91 mmHg; Activity [25]: 105 mmHg
Cl.O.O=C(NNc1nncc(-c2ccccc2)n1)C12CC3CC(CC(C3)C1)C2,446,468,12,426,418,422,412,> 300,392,410,445,11,18,380,20,420,428,442,35,46,Activity ([2]; Artery): inactive; Activity ([6]; Artery): inactive; Activity ([7]; Artery): inactive; Activity [29]: 70 mmHg; Activity ([10]; Artery): inactive; Activity [30]: 428 bpm; Activity [31]: 458 bpm; Activity [32]: 42 mmHg; Activity [33]: 446 bpm
